Experimental data pooled from the literature.
Each line is one published result; the experiments were not run side by side.

Structure (SMILES)	cell line	assay	setting	measurement	result
C/C1=C/C(=O)O[C@@H]2C[C@@H](CC[C@H](C)/C=C\C=C\CC1)O[C@@](O)([C@@H]1CSC(=O)N1)C2	MCF7	cell growth or viability, MTT	72 h	IC50	480 nM
COc1cc2c3c(n(CCCN4CCOCC4)c(=O)c2cc1OC)-c1cc2c(cc1C3=O)OCO2	P388	cell growth or viability	72 h	IC50	0.154 µg/mL
CCCCCCCC(=O)SCC/C=C/[C@@H]1CC(=O)NCc2nc(cs2)C2=N[C@@](C)(CS2)C(=O)N[C@@H](C(C)C)C(=O)O1	SW-620	cell growth or viability, resazurin	48 h	IC50	26.5 nM
CC(C)[C@@H]1NC(=O)[C@H](CO)NC(=O)[C@H](CO)NC(=O)[C@H](CO)N(C)C(=O)[C@H](CC(=O)O)NC(=O)[C@H](CO)NC(=O)[C@H](Cc2ccccc2)NC(=O)CSC[C@@H](C(=O)NCC(N)=O)NC(=O)[C@H](CC(N)=O)NC(=O)[C@H](CCCNC(=N)N)NC(=O)[C@H](C)NC(=O)[C@H](Cc2ccc(-c3ccccc3)cc2)NC(=O)[C@H](CC(N)=O)NC(=O)[C@@H]2CCCN2C1=O	SJSA-1	cell growth or viability		EC50	> 30000 nM
C[C@@H](O)[C@H](NC(=O)[C@H](CCCNC(=N)N)NC(=O)[C@H](CC(N)=O)NC(=O)[C@H](CC(N)=O)NC(=O)[C@@H](N)CCCNC(=N)N)C(=O)N[C@@H](CO)C(=O)NCC(=O)N[C@@H](Cc1ccccc1)C(=O)N[C@@H](CCCCN)C(=O)N[C@@H](Cc1c[nH]c2ccccc12)C(=O)O	THP-1	cell growth or viability, ATP luminescence	48 h	IC50	1800 nM
Cn1cncc1[C@@](N)(c1ccc(Cl)cc1)c1ccc2c(c1)c(-c1cccc(Cl)c1)cc(=O)n2C	FaDu	cell growth or viability	72 h	IC50	2730 nM
C=CC(=O)Nc1cc(Nc2nccc(-c3cn(C)c4ccccc34)n2)c(OC)cc1N(C)CCN(C)C	Calu-3	cell growth or viability	72 h	IC50	650 nM
Cc1c2ccncc2c(C)c2c1[nH]c1ccccc12	THP-1	TNF-α release, inhibitor	17 h, LPS-stimulated	IC50	1570 nM
c1ccc([C@@H]2C[C@H]2NC2CCNCC2)cc1	TF-1a	cell growth or viability, resazurin	96 h	EC50	1.55 nM
COc1c2c(cc3c1OCO3)[C@]13C=C[C@H](OC)C[C@@H]1[N@](C2)C[C@H]3OC(=O)c1ccco1	SAOS-2	cell growth or viability, WST-1		IC50	> 10000 nM
N.N.[Cl][Pt][Cl]	MCF7	cell growth or viability, MTT	48 h	IC50	15600 nM
O=c1ccc2cc3ccoc3cc2o1	HEp-2	cell growth or viability, WST-1	48 h	IC50	20500 nM
C1COCCN1.COc1ccc(/C=C\c2cc(I)c(OC)c(I)c2)cc1OP(=O)(O)O	MCF7	cell growth or viability, SRB	48 h	GI50	0.066 µg/mL
CC(C)[C@H](N)C(=O)N1CCC[C@H]1B(O)O	THP-1	cell growth or viability, ATP luminescence	48 h	IC50	206 nM
O=c1ccc2ccc3occc3c2o1	HEp-2	cell growth or viability, WST-1	48 h	IC50	11500 nM
COc1cc2c3c(n(CCCNCCO)c(=O)c2cc1OC)-c1cc2c(cc1C3=O)OCO2	MCF7	cell growth or viability, SRB		GI50	< 10 nM
CCN1C(=O)SCC1C1(OC)CC2CC(CCC(C)C=CC=CCCC(C)=CC(=O)O2)O1 (stereo not shown)	MCF7	cell growth or viability, MTT	72 h	IC50	20600 nM
N.N.[Cl][Pt][Cl]	MCF7	cell growth or viability, SRB		EC50	3600 nM
COc1c2c(cc3c1OCO3)[C@]13C=C[C@H](OC)C[C@@H]1[N@](C2)C[C@H]3OC(=O)c1ccoc1	SAOS-2	cell growth or viability, WST-1		IC50	> 10000 nM
